pIC50, pKi: −log10 of the molar value. Read-outs that look alike come from different tables or passages of the source.
How the values were obtained:
Assay type in all cases: biochemical
UGT1A6 [1] = target: T1, UGT1A6 (Homo sapiens, UniProt P19224); assay: 4-MU glucuronidation, UPLC-UV, Lineweaver-Burk slope replot
T1 sequence (P19224 27-532): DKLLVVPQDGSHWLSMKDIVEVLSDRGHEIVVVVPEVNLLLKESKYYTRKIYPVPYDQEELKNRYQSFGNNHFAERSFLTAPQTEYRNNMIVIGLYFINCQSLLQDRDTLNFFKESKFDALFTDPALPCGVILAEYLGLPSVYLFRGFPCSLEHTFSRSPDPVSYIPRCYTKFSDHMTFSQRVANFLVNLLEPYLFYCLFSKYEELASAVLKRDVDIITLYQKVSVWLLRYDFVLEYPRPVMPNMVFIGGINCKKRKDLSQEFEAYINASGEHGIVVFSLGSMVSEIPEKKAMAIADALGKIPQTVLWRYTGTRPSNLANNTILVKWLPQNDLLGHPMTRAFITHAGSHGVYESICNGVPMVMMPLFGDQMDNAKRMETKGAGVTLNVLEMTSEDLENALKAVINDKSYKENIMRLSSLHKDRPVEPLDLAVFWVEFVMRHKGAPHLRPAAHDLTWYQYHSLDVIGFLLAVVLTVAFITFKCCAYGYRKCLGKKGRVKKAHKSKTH
Summary of the method: (§1)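 Recombinant human UGT isoform expressed in insect cells. 4-MU was varied, with or without test compound at levels giving 20%, 40%, 60% and 80% inhibition. After 5 min at 37 °C, 5 mM UDPGA was added; reactions ran 30–120 min. Glucuronide was quantified by UPLC-UV at 316 nm against a 7-hydroxycoumarin internal standard, with points as duplicate means. Inhibition type came from Lineweaver-Burk plots, and Ki from a replot of slopes against inhibitor concentration.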

UGT1A9 [2] = target: T2, UGT1A9 (Homo sapiens, UniProt O60656); assay: as above
T2 sequence (O60656 26-530): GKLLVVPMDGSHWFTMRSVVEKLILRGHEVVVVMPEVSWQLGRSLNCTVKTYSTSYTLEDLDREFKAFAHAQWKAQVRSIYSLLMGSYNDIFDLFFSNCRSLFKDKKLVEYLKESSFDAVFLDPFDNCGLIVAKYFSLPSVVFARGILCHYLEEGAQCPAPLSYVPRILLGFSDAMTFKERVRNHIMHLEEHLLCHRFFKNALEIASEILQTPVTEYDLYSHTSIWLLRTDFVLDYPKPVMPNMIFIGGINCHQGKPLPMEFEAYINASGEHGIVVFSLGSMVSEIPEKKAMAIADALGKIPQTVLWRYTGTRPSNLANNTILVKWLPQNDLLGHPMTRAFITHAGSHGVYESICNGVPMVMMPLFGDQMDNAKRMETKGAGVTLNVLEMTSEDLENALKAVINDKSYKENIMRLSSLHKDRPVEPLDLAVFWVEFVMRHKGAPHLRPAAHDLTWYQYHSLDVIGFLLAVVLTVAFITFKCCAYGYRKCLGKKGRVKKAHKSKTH
Summary of the method: as §1

UGT1A9 [3] = target: T2, UGT1A9; assay: 4-MU glucuronidation, UPLC-UV, dose response
Summary of the method: (§2)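 Recombinant human UGT isoform expressed in baculovirus-infected insect cells. Test compound at 0, 0.5, 1, 5, 10, 20, 40, 60, 80 and 100 µM, with no-compound controls. After 5 min preincubation at 37 °C, 5 mM UDPGA was added to start the reaction. Reactions were stopped at 30–120 min with acetonitrile containing 7-hydroxycoumarin internal standard. 4-MU glucuronide was measured by C18 UPLC with UV at 316 nm as the peak-area ratio to internal standard. Two independent experiments in duplicate.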

UGT1A7 [4] = target: T3, UGT1A7 (Homo sapiens, UniProt Q9HAW7); assay: 4-MU glucuronidation, UPLC-UV, dose response
T3 sequence (Q9HAW7 26-530): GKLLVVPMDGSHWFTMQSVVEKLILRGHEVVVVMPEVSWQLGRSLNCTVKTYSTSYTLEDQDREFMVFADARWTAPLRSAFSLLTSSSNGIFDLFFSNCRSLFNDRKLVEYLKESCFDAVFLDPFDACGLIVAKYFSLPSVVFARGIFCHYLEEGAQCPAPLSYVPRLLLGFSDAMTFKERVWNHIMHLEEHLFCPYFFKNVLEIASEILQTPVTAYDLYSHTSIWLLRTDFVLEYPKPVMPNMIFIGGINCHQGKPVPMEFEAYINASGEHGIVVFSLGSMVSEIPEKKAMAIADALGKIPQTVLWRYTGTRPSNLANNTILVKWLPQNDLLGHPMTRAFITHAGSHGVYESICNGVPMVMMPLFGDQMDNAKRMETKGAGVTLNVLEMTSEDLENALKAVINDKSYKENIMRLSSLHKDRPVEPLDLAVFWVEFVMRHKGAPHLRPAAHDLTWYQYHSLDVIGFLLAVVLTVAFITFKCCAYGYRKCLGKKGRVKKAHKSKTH
Summary of the method: as §2

UGT1A7 [5] = target: T3, UGT1A7; assay: 4-MU glucuronidation, UPLC-UV, Lineweaver-Burk slope replot
Summary of the method: as §1

UGT1A6 [6] = target: T1, UGT1A6; assay: 4-MU glucuronidation, UPLC-UV, dose response
Summary of the method: as §2

UGT2B4 [7] = target: T4, UGT2B4 (Homo sapiens, UniProt P06133); assay: 4-MU glucuronidation, UPLC-UV, Lineweaver-Burk slope replot
T4 sequence (P06133 24-528): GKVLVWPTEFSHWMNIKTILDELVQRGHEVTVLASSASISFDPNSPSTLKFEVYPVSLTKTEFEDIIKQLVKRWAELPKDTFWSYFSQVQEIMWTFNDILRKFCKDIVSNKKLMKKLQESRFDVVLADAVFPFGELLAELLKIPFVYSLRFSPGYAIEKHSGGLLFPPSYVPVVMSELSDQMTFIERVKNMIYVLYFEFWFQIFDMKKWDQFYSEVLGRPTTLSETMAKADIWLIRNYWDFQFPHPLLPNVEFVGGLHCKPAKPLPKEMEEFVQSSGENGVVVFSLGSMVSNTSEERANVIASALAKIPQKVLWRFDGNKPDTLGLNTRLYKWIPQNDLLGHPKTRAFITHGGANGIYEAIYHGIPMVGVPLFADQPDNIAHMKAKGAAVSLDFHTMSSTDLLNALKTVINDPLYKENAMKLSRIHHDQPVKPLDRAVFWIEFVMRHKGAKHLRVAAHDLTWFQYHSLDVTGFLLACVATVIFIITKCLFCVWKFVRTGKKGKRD
Summary of the method: as §1

UGT2B4 [8] = target: T4, UGT2B4; assay: 4-MU glucuronidation, UPLC-UV, dose response
Summary of the method: as §2

[9] = competitive, 4-MU varied, UDPGA 5 mM, MgCl2 5 mM, Tris-HCl pH 7.4, 37 °C
[10] = competitive, 4-MU 30 μM, UDPGA 5 mM, MgCl2 5 mM, Tris-HCl pH 7.4, 37 °C

Row | Compound | pKi (UGT1A9 [2]) | pIC50 (UGT1A9 [3]) | pKi (UGT2B4 [7]) | pIC50 (UGT2B4 [8]) | pKi (UGT1A9 [2]; [9]) | pIC50 (UGT1A9 [3]; [10]) | further results
1 | CCCCOCCOC(=O)c1ccccc1C(=O)OCCOCCCC [BBOP] | 4.13 | 4.55 | – | – | – | – | pKi (UGT1A6 [1]): 4.81; pIC50 (UGT1A7 [4]): 4.74; pKi (UGT1A7 [5]): 4.63; pIC50 (UGT1A6 [6]): 4.45
2 | CCCCOC(=O)c1ccccc1C(=O)OCc1ccccc1 [BBZP] | 6.08 | 5.26 | 5.14 | 4.86 | – | – | pKi (UGT1A6 [1]): 4.28; pIC50 (UGT1A7 [4]): 4.71; pKi (UGT1A7 [5]): 4.91; pIC50 (UGT1A6 [6]): 4.27
3 | C=CCOC(=O)c1ccccc1C(=O)OCC=C [DAP] | – | – | – | – | – | – | pKi (UGT2B4 [7]; [9]): 5.17; pIC50 (UGT2B4 [8]; competitive, 4-MU 1000 μM, UDPGA 5 mM, MgCl2 5 mM, Tris-HCl pH 7.4, 37 °C): 4.84
4 | CCCCOC(=O)c1ccccc1C(=O)OCCCC [DBP] | 4.64 | 4.75 | 5.31 | 4.92 | – | – | –
5 | O=C(OC1CCCCC1)c1ccccc1C(=O)OC1CCCCC1 [DCHP] | – | – | – | – | 5.97 | 5.84 | –
6 | CCCCCCOC(=O)c1ccccc1C(=O)OCCCCCC [DHP] | – | – | – | – | 6.24 | 4.60 | –
7 | COCCOC(=O)c1ccccc1C(=O)OCCOC [DMEP] | – | – | – | – | 5.35 | 4.74 | –
8 | CCCCCOC(=O)c1ccccc1C(=O)OCCCCC [DPP] | 5.76 | 4.73 | – | – | – | – | –
9 | CC(C)COC(=O)c1ccccc1C(=O)OCC(C)C [DiBP] | 5.55 | 5.15 | 5.17 | 5.23 | – | – | –
10 | CC(C)CCOC(=O)c1ccccc1C(=O)OCCC(C)C [DiPP] | 5.25 | 4.83 | – | – | – | – | –
